The target in data set [1] is Dual specificity protein kinase CLK1 (Mus musculus) (UniProt P22518). Put plainly: Inhibition of recombinant mouse CLK1 expressed in bacteria assessed as residual activity at 10 uM using GRSRSRSRSRSR as substrate in presence of [gamma-33P]ATP relative to control.
Data set [2] has as its target T1, Glycogen synthase kinase-3 (Sus scrofa) (UniProt B2LUN4+I6LNT8). Put plainly: Inhibition of porcine brain GSK-3alpha/beta assessed as residual activity at 1 uM using YRRAAVPPSPSLSRHSSPHQSpEDEEE as substrate in presence of [gamma-33P]ATP relative to control. Format: tissue-based. Particulars: Sus scrofa domesticus. The essentials:
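Affinity-purified porcine brain GSK-3α/β with 0.01 µg/µl GS-1 peptide (phosphoserine-primed) as substrate and 15 µM [γ-33P]ATP. Buffer was 25 mM Tris-HCl pH 7.5, 10 mM MgCl2, 1 mM EGTA, 1 mM DTT, 50 µg/ml heparin and 0.15 mg/ml BSA. Radioactive incorporation was compared with DMSO-dilution controls, in triplicate.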

The species entered for data set [3] is Sus scrofa domesticus. Description: Inhibition of porcine brain CK1delta/epsilon assessed as residual activity at 10 uM using RRKHAAIGSpAYSITA as substrate in presence of [gamma-33P]ATP relative to control. Format: tissue-based.
In data set [4] the target is Dual specificity tyrosine-phosphorylation-regulated kinase 1A (Rattus norvegicus) (UniProt Q63470). Description: Inhibition of rat DYRK1A kinase domain (1 to 499 residues) expressed in bacteria assessed as residual activity at 10 uM using KKISGRLSPIMTEQ as substrate in presence of [gamma-33P]ATP relative to control. In short, it runs like this: (§1)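 Buffer: 10 mM MgCl2, 1 mM EGTA, 1 mM DTT, 25 mM Tris-HCl pH 7.5, 50 μg/ml heparin, 0.15 mg/ml BSA.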

The target in data set [5] is T2, Cyclin-dependent kinase 5/CDK5 activator 1 (Homo sapiens) (UniProt Q00535+Q15078). Description: Inhibition of recombinant human CDK5/p25 expressed in bacteria assessed as residual activity at 1 uM using histone H1 as substrate in presence of [gamma-33P]ATP relative to control. The essentials:
(§2)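 Human recombinant CDK5/p25 (bacterially expressed) assayed with 0.8 μg/μl histone H1 as substrate and 15 μM [γ-33P]ATP. Residual activity versus DMSO controls, triplicate.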

For data set [6], the species on record is Sus scrofa domesticus. Put plainly: Inhibition of porcine brain CK1delta/epsilon assessed as residual activity at 1 uM using RRKHAAIGSpAYSITA as substrate in presence of [gamma-33P]ATP relative to control. Format: tissue-based.
Data set [7] deals with T2, Cyclin-dependent kinase 5/CDK5 activator 1 (Homo sapiens). Put plainly: Inhibition of recombinant human CDK5/p25 expressed in bacteria assessed as residual activity at 10 uM using histone H1 as substrate in presence of [gamma-33P]ATP relative to control. In short, it runs like this: as §2
The target in data set [8] is T1, Glycogen synthase kinase-3 (Sus scrofa). Description: Inhibition of porcine brain GSK-3alpha/beta assessed as residual activity at 10 uM using YRRAAVPPSPSLSRHSSPHQSpEDEEE as substrate in presence of [gamma-33P]ATP relative to control. Format: tissue-based. Particulars: Sus scrofa domesticus.
The target of data set [9] is T3, Dual specificity tyrosine-phosphorylation-regulated kinase 1A (Rattus norvegicus, UniProt Q63470). Put plainly: Inhibition of rat DYRK1A kinase domain (1 to 499 residues) expressed in bacteria using KKISGRLSPIMTEQ as substrate measured after 30 mins in presence of ATP by ADP-Glo kinase assay. The essentials:
(§3)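 ADP-Glo luminescent kinase assay at 10 μM ATP, 30 min reaction at 30 °C; luminescence read as relative light units to derive IC50.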
A general note: In ADP-Glo the light output rises with the ADP produced.

For data set [10], the target named is Dual specificity tyrosine-phosphorylation-regulated kinase 1A (Rattus norvegicus) (UniProt Q63470). Description: Inhibition of rat DYRK1A kinase domain (1 to 499 residues) expressed in bacteria assessed as residual activity at 1 uM using KKISGRLSPIMTEQ as substrate in presence of [gamma-33P]ATP relative to control. The essentials:
as §1

The target of data set [11] is Dual specificity protein kinase CLK1 (Mus musculus) (UniProt P22518). Put plainly: Inhibition of recombinant mouse CLK1 expressed in bacteria assessed as residual activity at 1 uM using GRSRSRSRSRSR as substrate in presence of [gamma-33P]ATP relative to control.
Data set [12] has as its system HCT-116. Description: Antiproliferative activity against human HCT116 cells assessed as cell viability at 2 uM after 48 hrs by CellTiter96 AQueous assay relative to control. Format: functional. Conditions: read-out: Activity. The essentials: (§4)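 Cells grown in McCoy's 5a (HCT116), DMEM (SH-SY5Y, MDA-MB231, U-2 OS) or DMEM:F12 (hTERT-RPE1), each with 10% fetal calf serum, 2 mM L-glutamine, penicillin/streptomycin. Exposed to compound at 2 μM for 48 h; viability read by CellTiter96 AQueous per manufacturer, as % of DMSO-treated cells. Triplicate, mean ± SD; staurosporine as positive control.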

The nature of data set [13]: Selectivity index, ratio of IC50 for recombinant mouse CLK1 expressed in bacteria to IC50 for rat DYRK1A kinase domain (1 to 499 residues) expressed in bacteria.
The target of data set [14] is T3, Dual specificity tyrosine-phosphorylation-regulated kinase 1A. Description: Inhibition of rat DYRK1A kinase domain (1 to 499 residues) expressed in bacteria using KKISGRLSPIMTEQ as substrate in presence of [gamma-33P]ATP. The essentials: as §1
Data set [15] has as its system SH-SY5Y. Put plainly: Antiproliferative activity against human SH-SY5Y cells assessed as cell viability at 2 uM after 48 hrs by CellTiter96 AQueous assay relative to control. Format: functional. Conditions: read-out: Activity. In short, it runs like this:
as §4

For data set [16], the system named is U2OS. Description: Antiproliferative activity against human U2OS cells assessed as cell viability at 2 uM after 48 hrs by CellTiter96 AQueous assay relative to control. Format: functional. Conditions: read-out: Activity. In short, it runs like this:
as §4

A short description of data set [17]: Antiproliferative activity against hTERT-RPE1 cells assessed as cell viability at 2 uM after 48 hrs by CellTiter96 AQueous assay relative to control. Format: cell-based, TERT-RPE1. Conditions: human, read-out: Activity. The essentials: as §4
Data set [18] deals with T4, Dual specificity protein kinase CLK1 (Mus musculus, UniProt P22518). Description: Inhibition of recombinant mouse CLK1 expressed in bacteria using GRSRSRSRSRSR as substrate in presence of [gamma-33P]ATP.
In data set [19] the test system is MDA-MB-231. Put plainly: Antiproliferative activity against human MDA-MB-231 cells assessed as cell viability at 2 uM after 48 hrs by CellTiter96 AQueous assay relative to control. Conditions: read-out: Activity. Format: functional. In short, it runs like this: as §4
Data set [20] deals with T4, Dual specificity protein kinase CLK1. Description: Inhibition of recombinant mouse CLK1 expressed in bacteria using GRSRSRSRSRSR as substrate measured after 30 mins in presence of ATP by ADP-Glo kinase assay. In short, it runs like this:
as §3

Sequence of Dual specificity protein kinase CLK1 (Mus musculus) (P22518 whole entry, looked up): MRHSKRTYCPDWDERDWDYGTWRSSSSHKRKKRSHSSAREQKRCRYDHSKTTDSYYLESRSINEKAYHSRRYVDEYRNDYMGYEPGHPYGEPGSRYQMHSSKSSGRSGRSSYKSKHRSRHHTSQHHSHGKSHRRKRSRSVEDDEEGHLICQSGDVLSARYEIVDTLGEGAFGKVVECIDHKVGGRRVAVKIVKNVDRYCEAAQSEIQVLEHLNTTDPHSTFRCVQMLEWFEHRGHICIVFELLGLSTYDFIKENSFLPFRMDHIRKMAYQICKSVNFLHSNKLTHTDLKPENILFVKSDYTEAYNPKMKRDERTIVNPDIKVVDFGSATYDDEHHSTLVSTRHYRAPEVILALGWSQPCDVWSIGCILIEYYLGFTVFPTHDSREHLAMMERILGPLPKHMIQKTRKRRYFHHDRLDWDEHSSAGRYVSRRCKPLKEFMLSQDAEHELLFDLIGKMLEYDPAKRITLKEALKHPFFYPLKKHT
T4 sequence (P22518 whole entry): as the sequence (P22518 whole entry, looked up) above
T2 sequence (Q00535 whole entry): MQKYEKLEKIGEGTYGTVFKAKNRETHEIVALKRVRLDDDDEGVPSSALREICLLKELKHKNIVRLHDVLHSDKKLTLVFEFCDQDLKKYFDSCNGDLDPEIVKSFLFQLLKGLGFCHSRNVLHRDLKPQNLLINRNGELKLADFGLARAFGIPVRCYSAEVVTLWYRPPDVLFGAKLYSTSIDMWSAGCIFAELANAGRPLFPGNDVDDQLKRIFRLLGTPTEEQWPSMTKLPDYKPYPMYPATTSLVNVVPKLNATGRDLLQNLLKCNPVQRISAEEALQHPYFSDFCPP
T2 sequence (Q15078 99-307 partner limits assumed): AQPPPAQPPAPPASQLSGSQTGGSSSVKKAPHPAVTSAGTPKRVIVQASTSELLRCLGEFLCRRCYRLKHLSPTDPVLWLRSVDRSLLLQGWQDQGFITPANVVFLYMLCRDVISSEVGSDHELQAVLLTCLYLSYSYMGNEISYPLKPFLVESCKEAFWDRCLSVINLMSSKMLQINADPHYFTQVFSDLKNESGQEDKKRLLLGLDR

What is called IC50 is the concentration that gives 50% inhibition. In the case of `Nc1c2ccncc2cc2cnc(NCCN3CCOCC3)nc12`, the Activity in data set [1] was 4%; in data set [2] it was 76%; in [3] it was 34%; in [4], 1%; in data set [5], 52%; in data set [6], 77%. Moreover, the Activity in data set [7] was 10%; in data set [8], 24%; in data set [10], 17%; in data set [11] it was 27%. For the same molecule, the IC50 in data set [9] was found to be 0.197 µM.
As for `CN1CCN(CCCNc2ncc3cc4cnccc4c(N)c3n2)CC1`, the Activity in [1] is 6%; in data set [2], 35%; in data set [3], 30%; in data set [4] it was 1%; in data set [5], 49%; in data set [6], 61%. The Activity in data set [7] came to 15%; in [8] it was 4%; in [10], 4%; in data set [11], 8%. Further, the viability at 2 µM in data set [12] turned out to be 0%; in data set [15], 0.1%; in [16], 0.1%; in data set [19] it was 3.6%. Besides, the Ratio IC50 in [13] is 5.9. The IC50 turned out to be 0.02 µM in data set [14] and 0.117 µM in [18]. The viability at 48 h, 2 µM in data set [17] came out at 0%.
As to `Nc1c2ccncc2cc2cnc(NCCCN3CCOCC3)nc12`, the Activity in [1] is 4%; in data set [2], 41%; in [3] it was 24%; in data set [4], 6%; in data set [5], 67%; in [6], 53%. In addition, the Activity is 23% in [7], 6% in data set [8], 5% in data set [10] and 20% in [11]. Further, the viability at 2 µM came out at 0.8% in [12], 3.6% in data set [15], 6.4% in data set [16] and 15% in data set [19]. In data set [13], the Ratio IC50 amounted to 12.6. In addition, the half-inhibitory concentration (IC50) in data set [14] worked out at 0.023 µM; in data set [18], 0.29 µM. The viability at 48 h, 2 µM in [17] turned out to be 0%.
Take `CNc1ncc2cc3cnccc3c(N)c2n1`: the Activity in data set [1] is 1%; in data set [2], 79%; in [3], 60%; in data set [4] it was 1%; in data set [5], 33%; in [6] it was 85%. Besides, the Activity in [7] was found to be 3%; in [8], 40%; in [10], 27%; in data set [11], 9%. Also, the IC50 in data set [20] came out at 0.274 µM.

The record behind these values is ChEMBL document CHEMBL4665625, “New pyrido[3,4-g]quinazoline derivatives as CLK1 and DYRK1A inhibitors: synthesis, biological evaluation and binding mode analysis” (Eur J Med Chem, 2019).
